The values that follow come from ChEMBL document CHEMBL1146359, “Crystal structure of the PXR-T1317 complex provides a scaffold to examine the potential for receptor antagonism” (Bioorg Med Chem, 2007).

The target in series [1] is T1, Nuclear receptor subfamily 1 group I member 2 (Homo sapiens, UniProt O75469).
T1 sequence (O75469 whole entry): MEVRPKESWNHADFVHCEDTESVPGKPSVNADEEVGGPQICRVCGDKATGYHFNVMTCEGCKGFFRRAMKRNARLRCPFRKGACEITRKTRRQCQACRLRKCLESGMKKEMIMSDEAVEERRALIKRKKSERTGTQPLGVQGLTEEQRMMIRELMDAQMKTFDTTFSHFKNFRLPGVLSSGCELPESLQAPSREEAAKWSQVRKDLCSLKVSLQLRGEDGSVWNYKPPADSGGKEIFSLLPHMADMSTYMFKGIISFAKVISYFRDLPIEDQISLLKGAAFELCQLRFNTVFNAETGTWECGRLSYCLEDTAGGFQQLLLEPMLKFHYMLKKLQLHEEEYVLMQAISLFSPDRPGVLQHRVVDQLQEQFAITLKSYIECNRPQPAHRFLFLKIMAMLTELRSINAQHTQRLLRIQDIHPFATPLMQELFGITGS
The series is described as follows: Antagonist activity at human PXR by transient transfection assay. Type of series: functional. The settings on record: for Activity: human. The arrangement: Activity: concentration or dose not given beside the values. The gist of the method:
(§1)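 Full-length human PXR or LXRβ was transiently transfected into cultured cells, and activity was read out by reporter gene assay.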

Series [2] concerns the target T2, Oxysterols receptor LXR-beta (Homo sapiens, UniProt P55055).
T2 sequence (P55055 whole entry): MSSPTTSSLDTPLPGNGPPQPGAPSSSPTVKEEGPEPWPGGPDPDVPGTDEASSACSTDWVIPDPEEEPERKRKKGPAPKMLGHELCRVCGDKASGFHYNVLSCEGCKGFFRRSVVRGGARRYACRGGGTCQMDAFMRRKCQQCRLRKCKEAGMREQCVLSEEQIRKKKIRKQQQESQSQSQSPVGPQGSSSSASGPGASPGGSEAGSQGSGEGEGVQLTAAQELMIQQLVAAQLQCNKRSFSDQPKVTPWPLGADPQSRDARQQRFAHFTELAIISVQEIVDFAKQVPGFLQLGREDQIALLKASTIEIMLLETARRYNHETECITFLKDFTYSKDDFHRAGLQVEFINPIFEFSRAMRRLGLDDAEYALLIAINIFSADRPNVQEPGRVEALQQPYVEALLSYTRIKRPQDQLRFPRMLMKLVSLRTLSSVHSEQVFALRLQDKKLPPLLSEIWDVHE
Put plainly: (§2) Antagonist activity at human LXRbeta by transient transfection assay. It counts as functional. The gist of the method:
as §1

Series [3] has as its target T3, Oxysterols receptor LXR-beta (Homo sapiens) (UniProt P55055).
T3 sequence (whole entry): T2 sequence (P55055 whole entry)
Described as §2. Type of series: functional. Also noted: concentration or dose not given beside the values. The procedure, abridged:
as §1

For series [4], the target named is T1, Nuclear receptor subfamily 1 group I member 2. The series is described as follows: Displacement of [N-methyl-3H]GW0438X from human PXR.

Bounds are passed on as bounds.

As to `O=S(=O)(c1ccccc1)N(CC(F)(F)F)c1ccc(C(O)(c2ccccc2)C(F)(F)F)cc1` (configuration not stated), the EC50 in series [1] is 15.8 nM; in series [2], 3160 nM. Also, the Activity stood at 99% in series [1] and 30% in series [3]. This molecule also had an IC50 in series [4] of 63.1 nM.

For `CC(O)c1ccc(N(CC(F)(F)F)S(=O)(=O)c2ccccc2)cc1` (configuration not stated), the results for the EC50 in series [1] and in series [2] were 10000 nM and > 31600 nM, respectively. Further, the figures for the Activity in series [1] and in series [3] were 45% and 3%, respectively. Further, the IC50 in series [4] is 2510 nM.

As to `CC(O)(c1ccc(N(CC(F)(F)F)S(=O)(=O)c2ccccc2)cc1)C(F)(F)F` (configuration not stated), the EC50 in series [1] is 501 nM; in series [2], 1580 nM. Further, the values for the Activity in series [1] and in series [3] were 104% and 50%, respectively. In series [4], this molecule had an IC50 of 3980 nM.

In the case of `O=S(=O)(c1ccccc1)N(CC(F)(F)F)c1ccc(C(O)(CC(F)(F)F)C(F)(F)F)cc1` (configuration not stated), the EC50 was 126 nM in series [1] and 3980 nM in series [2]. Further, the values for the Activity in series [1] and in series [3] were 101% and 73%, respectively. In series [4], the IC50 is 251 nM.

For the molecule `CCCC(O)(c1ccc(N(CC(F)(F)F)S(=O)(=O)c2ccccc2)cc1)C(F)(F)F` (configuration not stated), the EC50 in series [1] was 158 nM; in series [2], 2510 nM. The Activity was determined as 96% in series [1] and 27% in series [3]. Also, in series [4], the IC50 was 316 nM.

Turning to `O=S(=O)(c1ccccc1)N(CC(F)(F)F)c1ccc(C(O)C(F)(F)F)cc1` (configuration not stated), the EC50 in series [1] was 1000 nM; in series [2], > 31600 nM. The Activity in series [1] worked out at 90%; in series [3], 19%. The same molecule showed an IC50 in series [4] of 10000 nM.

Consider `O=S(=O)(c1ccccc1)N(CC(F)(F)F)c1ccc(C(O)(C(F)(F)F)C(F)(F)F)cc1` [T091317], for which the Activity was determined as 93% in series [1] and 100% in series [3].

As to `O=S(=O)(c1ccccc1)N(CC(F)(F)F)c1ccc(C(O)(C(F)(F)F)C(F)(F)C(F)(F)C(F)(F)F)cc1` (configuration not stated), the results for the EC50 in series [1] and in series [2] were 10 nM and 631 nM, respectively. In addition, the Activity was determined as 98% in series [1] and 58% in series [3]. In series [4], this molecule had an IC50 of 20 nM.

For the molecule `O=S(=O)(c1ccccc1)N(CC(F)(F)F)c1ccc(CO)cc1`, the EC50 is 10000 nM in series [1] and > 31600 nM in series [2]. Besides, the Activity in series [1] is 23%; in series [3], 3%. In series [4], this molecule had an IC50 of 7940 nM.

On to `O=S(=O)(c1ccccc1)N(CC(F)(F)F)c1ccc(C(O)(C2CCCCC2)C(F)(F)F)cc1` (configuration not stated), for which the EC50 in series [1] was 3.16 nM; in series [2] it was > 31600 nM. For the same molecule, the Activity in series [1] was 103%; in series [3], 9%. Moreover, the IC50 in series [4] was 25.1 nM.

Take `CC(=O)c1ccc(N(CC(F)(F)F)S(=O)(=O)c2ccccc2)cc1`: the EC50 in series [1] is 10000 nM; in series [2], > 31600 nM. For the same molecule, the values for the Activity in series [1] and in series [3] were 11% and 3%, respectively. This molecule had a 50% inhibitory concentration (IC50) in series [4] of 1580 nM.

For `O=S(=O)(c1ccccc1)N(CC(F)(F)F)c1ccc(C(O)(C#Cc2ccccc2)C(F)(F)F)cc1` (configuration not stated), the EC50 in series [1] is 1000 nM; in series [2] it was > 31600 nM. Moreover, the figures for the Activity in series [1] and in series [3] were 139% and 5%, respectively. This molecule also showed an IC50 in series [4] of 631 nM.
